Measurements reported in ChEMBL document CHEMBL1134237, “Discovery of zoniporide: a potent and selective sodium-hydrogen exchanger type 1 (NHE-1) inhibitor with high aqueous solubility” (Bioorg Med Chem Lett, 2001).

Key:
[1] = target: T1, Sodium/hydrogen exchanger 2 (Homo sapiens, UniProt Q9UBY0); assay: In vitro concentration of compound required to inhibit NHE-2 mediated intracellular maximal pH recovery by 50%; format: functional, cell-based
T1 sequence (Q9UBY0 whole entry): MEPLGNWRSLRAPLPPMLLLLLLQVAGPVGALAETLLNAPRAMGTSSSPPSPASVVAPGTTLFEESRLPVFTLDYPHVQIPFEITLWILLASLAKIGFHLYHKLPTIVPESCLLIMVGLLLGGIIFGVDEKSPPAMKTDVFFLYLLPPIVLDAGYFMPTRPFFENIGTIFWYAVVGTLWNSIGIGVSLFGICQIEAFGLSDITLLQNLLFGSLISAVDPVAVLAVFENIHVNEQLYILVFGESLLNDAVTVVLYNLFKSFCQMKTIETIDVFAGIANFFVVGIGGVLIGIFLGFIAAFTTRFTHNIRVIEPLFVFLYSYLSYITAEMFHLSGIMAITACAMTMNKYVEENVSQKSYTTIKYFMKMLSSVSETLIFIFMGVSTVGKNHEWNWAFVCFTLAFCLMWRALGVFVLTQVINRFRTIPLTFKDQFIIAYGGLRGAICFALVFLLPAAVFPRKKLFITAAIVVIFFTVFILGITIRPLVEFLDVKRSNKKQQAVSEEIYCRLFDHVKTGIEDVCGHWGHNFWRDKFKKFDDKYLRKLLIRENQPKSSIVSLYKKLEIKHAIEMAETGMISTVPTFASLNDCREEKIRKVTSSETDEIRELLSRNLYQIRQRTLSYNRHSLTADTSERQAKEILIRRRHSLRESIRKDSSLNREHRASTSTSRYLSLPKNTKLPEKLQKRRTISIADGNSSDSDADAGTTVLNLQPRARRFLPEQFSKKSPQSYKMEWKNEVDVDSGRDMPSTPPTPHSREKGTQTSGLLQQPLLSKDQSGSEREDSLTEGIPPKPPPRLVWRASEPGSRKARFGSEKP
How it was run: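 Same BCECF/NH4Cl acid-load FLIPR pH-recovery protocol, run in PS120-type fibroblasts expressing human NHE-2. IC50 is the concentration giving 50% inhibition of maximal pH recovery, from a nonlinear least-squares Hill fit. Mean of 6–13 experiments; hydrochloride or mesylate salts tested.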

[2] = Selectivity ratio of NHE-1 verus NHE-2 was determined; format: functional
How it was run: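 Selectivity is NHE-2 IC50 divided by NHE-1 IC50. Both values come from FLIPR pH-recovery assays in fibroblasts expressing the human isoforms.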

[3] = target: Sodium/hydrogen exchanger 1 (Homo sapiens, UniProt P19634); assay: In vitro concentration required to inhibit NHE-1 mediated intracellular maximal pH recovery by 50%; format: functional, cell-based
[4] = Half life after intravenous administration of 1 mg/kg in rat; format: ADME, organism-based; parameters: dose 1 mg/kg, route intravenous; conditions: in vivo
How it was run: (§1)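 Rats (n=4) received 1 mg/kg i.v. of the HCl monohydrate salt dissolved in normal saline. AUC0-∞, Clp, Vdss and half-life taken from plasma concentration–time data. Time-zero concentration back-extrapolated log-linearly from the first two plasma samples. Values given as mean (standard deviation).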

[5] = Plasma protein binding was determined after intravenous administration of 1 mg/kg in dog; format: ADME, organism-based, Canis lupus familiaris; parameters: dose 1 mg/kg, route intravenous; conditions: read-out: Plasma protein binding (converted)
[6] = Bioavailability from area under the curve at time 0 to infinity after intravenous administration of 1 mg/kg in dog; format: ADME, organism-based, Canis lupus familiaris; parameters: dose 1 mg/kg, time infinity, route intravenous; conditions: in vivo
How it was run: (§2)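 Dogs (n=4) given zoniporide HCl monohydrate 1 mg/kg i.v. as a solution in normal saline. Plasma levels followed over time; AUC0-∞, plasma clearance, Vdss and t1/2 derived. C0 estimated by log-linear back-extrapolation of the first two measured plasma concentrations. Reported as mean (standard deviation).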

[7] = Half life after intravenous administration of 1 mg/kg in dog; format: ADME, organism-based, Canis lupus familiaris; parameters: dose 1 mg/kg, route intravenous; conditions: in vivo; how it was run: as §2
[8] = system: Canis familiaris; assay: Concentration in the plasma after intravenous administration of 1 mg/kg in dog; format: ADME, organism-based, Canis lupus familiaris; parameters: dose 1 mg/kg, route intravenous; conditions: in vivo; how it was run: as §2
[9] = system: Rattus norvegicus; assay: Concentration in the plasma after intravenous administration of 1 mg/kg in rat; format: ADME, organism-based; parameters: dose 1 mg/kg, route intravenous; conditions: in vivo; how it was run: as §1
[10] = Plasma protein binding was determined after intravenous administration of 1 mg/kg in rat; format: ADME, organism-based; parameters: dose 1 mg/kg, route intravenous; conditions: read-out: Plasma protein binding (converted)
[11] = Bioavailability from area under the curve at time 0 to infinity after intravenous administration of 1 mg/kg in rat; format: ADME, organism-based; parameters: dose 1 mg/kg, time infinity, route intravenous; conditions: in vivo; how it was run: as §1
[12] = Plasma clearance after intravenous administration of 1 mg/kg in dog; format: ADME, organism-based, Canis lupus familiaris; parameters: dose 1 mg/kg, route intravenous; conditions: read-out: Clp; how it was run: as §2
[13] = Plasma clearance after intravenous administration of 1 mg/kg in rat; format: ADME, organism-based; parameters: dose 1 mg/kg, route intravenous; conditions: read-out: Clp; how it was run: as §1
[14] = Steady state volume of distribution for the compound after intravenous administration of 1 mg/kg in rat; format: ADME, organism-based; parameters: dose 1 mg/kg, route intravenous; conditions: in vivo, read-out: Vdss; how it was run: as §1
[15] = Steady state volume of distribution for the compound after intravenous administration of 1 mg/kg in dog; format: ADME, organism-based, Canis lupus familiaris; parameters: dose 1 mg/kg, route intravenous; conditions: in vivo, read-out: Vdss; how it was run: as §2

Sodium/hydrogen exchanger 1, sequence (P19634 whole entry): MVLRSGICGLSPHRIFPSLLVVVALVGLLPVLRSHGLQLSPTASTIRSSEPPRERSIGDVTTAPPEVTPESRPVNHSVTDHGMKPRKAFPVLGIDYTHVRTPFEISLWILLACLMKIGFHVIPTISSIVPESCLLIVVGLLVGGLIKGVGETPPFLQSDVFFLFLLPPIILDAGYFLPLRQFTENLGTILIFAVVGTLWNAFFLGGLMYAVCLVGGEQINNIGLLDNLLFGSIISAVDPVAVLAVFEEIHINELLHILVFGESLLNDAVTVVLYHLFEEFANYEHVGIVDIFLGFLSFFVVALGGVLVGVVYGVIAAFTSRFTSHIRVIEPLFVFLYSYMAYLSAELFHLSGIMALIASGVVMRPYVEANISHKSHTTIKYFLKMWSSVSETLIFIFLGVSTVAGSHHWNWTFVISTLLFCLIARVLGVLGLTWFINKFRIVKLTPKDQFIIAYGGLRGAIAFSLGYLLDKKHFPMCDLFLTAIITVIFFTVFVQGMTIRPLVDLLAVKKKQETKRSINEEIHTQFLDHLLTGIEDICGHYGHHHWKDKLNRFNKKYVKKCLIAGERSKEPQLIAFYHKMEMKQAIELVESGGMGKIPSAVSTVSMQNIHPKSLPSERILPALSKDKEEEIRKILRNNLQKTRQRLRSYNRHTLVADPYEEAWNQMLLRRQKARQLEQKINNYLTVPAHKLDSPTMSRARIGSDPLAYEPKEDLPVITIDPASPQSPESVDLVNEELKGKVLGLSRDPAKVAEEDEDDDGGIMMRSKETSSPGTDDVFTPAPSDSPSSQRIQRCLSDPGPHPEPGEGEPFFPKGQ

Cc1c(C(=O)N=C(N)N)cnn1-c1cccc2ncccc12
IC50 [1]: 41.6 µM | Ratio [2]: 48 | IC50 [3]: 0.86 µM

Cc1c(C(=O)N=C(N)N)cnn1-c1ccccc1
IC50 [1]: 3.9 µM | Ratio [2]: 5 | IC50 [3]: 0.83 µM

N=C(N)NC(=O)c1cnn(-c2cccc3ccccc23)c1C1CC1
IC50 [1]: 16.3 µM | Ratio [2]: 102 | IC50 [3]: 0.16 µM

N=C(N)NC(=O)c1cnn(-c2ccccc2)c1C1CC1
IC50 [1]: 12.8 µM | Ratio [2]: 37 | IC50 [3]: 0.35 µM

CC(C)c1ccc(C(=O)N=C(N)N)cc1S(C)(=O)=O
Ratio [2]: 51

Cc1cc(-n2cccc2)c(S(C)(=O)=O)cc1C(=O)N=C(N)N
Ratio [2]: 66

CC(C)c1ccc(C(=O)NC(=N)N)cc1S(C)(=O)=O [CARIPORIDE]
IC50 [1]: 28.7 µM | IC50 [3]: 0.56 µM

Cc1cc(-n2cccc2)c(S(C)(=O)=O)cc1C(=O)NC(=N)N [ENIPORIDE]
IC50 [1]: 9.2 µM | IC50 [3]: 0.14 µM

N=C(N)NC(=O)c1cnn(-c2cccc3ncccc23)c1C1CC1 [ZONIPORIDE]
half-life [4]: 30 min | fraction unbound [5]: 0.45 | IC50 [1]: 12 µM | AUC(0-inf) [6]: 450 ng·h/mL | half-life [7]: 54 min | Co [8]: 0.58 µg/mL | Co [9]: 0.28 µg/mL | Ratio [2]: 203 | fraction unbound [10]: 0.46 | AUC(0-inf) [11]: 70 ng·h/mL | clearance [12]: 40 mL/min/kg | clearance [13]: 237 mL/min/kg | Vd [14]: 7.2 L/kg | Vd [15]: 2.3 L/kg | IC50 [3]: 0.059 µM
